Source: ChEMBL document CHEMBL3774372, “Design, physico-chemical properties and biological evaluation of some new N-[(phenoxy)alkyl]- and N-{2-[2-(phenoxy)ethoxy]ethyl}aminoalkanols as anticonvulsant agents” (Bioorg Med Chem, 2016)
Active and inactive are the calls of the source.

Tests used:
Mus musculus [1] = test: Anticonvulsant activity in mouse assessed as protection against maximal electric shock-induced seizures at 100 mg/kg, ip measured after 0.5 hrs; format: functional, organism-based
How it was run: (§1)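 Mice dosed ip with suspension in 0.5% methylcellulose; maximal electroshock applied at the listed time after dosing. Protection = abolition of hindlimb tonic extension component of seizure; reported as animals protected/animals tested.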

Mus musculus [2] = test: Anticonvulsant activity in mouse assessed as protection against subcutaneous pentylenetetrazol-induced seizures at 100 mg/kg, ip measured after 0.5 hrs; format: functional, organism-based
How it was run: (§2)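 Mice dosed ip as 0.5% methylcellulose suspension; pentylenetetrazole 85 mg/kg in 0.9% NaCl injected subcutaneously into posterior midline, animals watched at least 30 min. Protection = no threshold seizure (single clonic spasm episode lasting ≥5 s); scored protected/tested.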

Mus musculus [3] = test: Neurotoxicity in mouse at 100 mg/kg, ip after 4 hrs by rotarod test; format: toxicity, organism-based; settings: in vivo
How it was run: (§3)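 Mice were dosed ip with compound suspended in 0.5% methylcellulose. Rotarod: a 1 in. knurled rod turning at 6 rpm. Neurotoxicity was scored as failure to stay on the rod for at least 1 min in each of three trials. Results are given as the number of animals affected out of the number tested.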

Mus musculus [4] = test: Anticonvulsant activity in mouse assessed as protection against maximal electric shock-induced seizures at 30 mg/kg, ip measured after 0.5 hrs; format: functional, organism-based; how it was run: as §1
Mus musculus [5] = test: Neurotoxicity in mouse at 100 mg/kg, ip after 0.5 hrs by rotarod test; format: toxicity, organism-based; settings: in vivo; how it was run: as §3
Mus musculus [6] = test: Anticonvulsant activity in mouse assessed as protection against maximal electric shock-induced seizures at 100 mg/kg, ip measured after 4 hrs; format: functional, organism-based; how it was run: as §1
Mus musculus [7] = test: Anticonvulsant activity in mouse assessed as protection against subcutaneous pentylenetetrazol-induced seizures at 100 mg/kg, ip measured after 4 hrs; format: functional, organism-based; how it was run: as §2
Mus musculus [8] = test: Neurotoxicity in mouse at 30 mg/kg, ip after 0.5 hrs by rotarod test; format: toxicity, organism-based; settings: in vivo; how it was run: as §3
Mus musculus [9] = test: Anticonvulsant activity in mouse assessed as protection against maximal electric shock-induced seizures at 30 mg/kg, ip measured after 4 hrs; format: functional, organism-based; how it was run: as §1
Mus musculus [10] = test: Anticonvulsant activity in mouse assessed as protection against subcutaneous pentylenetetrazol-induced seizures at 30 mg/kg, ip measured after 4 hrs; format: functional, organism-based; how it was run: as §2
Mus musculus [11] = test: Neurotoxicity in mouse at 300 mg/kg, ip after 0.5 hrs by rotarod test; format: toxicity, organism-based; settings: in vivo; how it was run: as §3
Mus musculus [12] = test: Neurotoxicity in mouse at 30 mg/kg, ip after 4 hrs by rotarod test; format: toxicity, organism-based; settings: in vivo; how it was run: as §3
Mus musculus [13] = test: Anticonvulsant activity in mouse assessed as protection against subcutaneous pentylenetetrazol-induced seizures at 30 mg/kg, ip measured after 0.5 hrs; format: functional, organism-based; how it was run: as §2
Rattus norvegicus [14] = test: Neurotoxicity in rat at 30 mg/kg, po after 2 hrs by rotarod test; format: toxicity, organism-based; settings: in vivo
Vibrio harveyi [15] = test: Mutagenicity in Vibrio harveyi BB7XM assessed as number of colonies after 48 hrs (reference value: 14 no_unit); format: ADME, organism-based; settings: in vivo
How it was run: (§4)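 Vibrio harveyi mutagenicity test: test compound was added to exponentially growing cultures (A600 = 0.1, 30 °C) and grown to OD600 0.3–0.4. Then 5 × 10^6 cells were plated on BOSS agar with neomycin (final 100 µg/mL) and incubated 48 h at 30 °C. Neomycin-resistant colonies were counted. Triplicate; controls were water, DMSO and NQNO 40 ng/mL.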

Vibrio harveyi [16] = test: Antimutagenic activity against Vibrio harveyi BB7XM assessed as inhibition of NQNO-induced mutagenicity after 48 hrs; format: functional
How it was run: (§5)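 V. harveyi cultures grown exponentially to A600 0.1 at 30 °C, exposed to test compound for 15 min, then to NQNO, and grown on to A600 0.3–0.4. 5 × 10⁶ cells plated on BOSS agar with neomycin (100, final). Neomycin-resistant colonies counted after 48 h at 30 °C. Result given as % inhibition of NQNO mutagenicity; three independent repeats.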

Rattus norvegicus [17] = test: Anticonvulsant activity in rat assessed as protection against maximal electric shock-induced seizures at 30 mg/kg, po measured after […]; format: functional, organism-based
Vibrio harveyi [18] = test: Antimutagenic activity against Vibrio harveyi BB7 assessed as inhibition of NQNO-induced mutagenicity after 48 hrs; format: functional; how it was run: as §5
Rattus norvegicus [19] = test: Neurotoxicity in rat at 30 mg/kg, po after 0.5 hrs by rotarod test; format: toxicity, organism-based; settings: in vivo
Vibrio harveyi [20] = test: Antimutagenic activity against Vibrio harveyi BB7X assessed as inhibition of NQNO-induced mutagenicity after 48 hrs; format: functional; how it was run: as §5
Rattus norvegicus [21] = test: Neurotoxicity in rat at 30 mg/kg, po after 1 hr by rotarod test; format: toxicity, organism-based; settings: in vivo
Vibrio harveyi [22] = test: Mutagenicity in Vibrio harveyi BB7 assessed as number of colonies after 48 hrs (reference value: 13 to 14 no_unit); format: ADME, organism-based; settings: in vivo; how it was run: as §4
Vibrio harveyi [23] = test: Mutagenicity in Vibrio harveyi BB7X assessed as number of colonies after 48 hrs (reference value: 15 to 16 no_unit); format: ADME, organism-based; settings: in vivo; how it was run: as §4
Rattus norvegicus [24] = test: Anticonvulsant activity in rat assessed as protection against maximal electric shock-induced seizures at 30 mg/kg, po measured after 2 hrs; format: functional, organism-based
How it was run: (§6)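 Rats dosed ip or orally as 0.5% methylcellulose suspension; maximal electroshock at listed time. Protection = abolition of hindlimb tonic extension; 4 rats per group, scored protected/tested.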

Vibrio harveyi [25] = test: Antimutagenic activity against Vibrio harveyi BB7M assessed as inhibition of NQNO-induced mutagenicity after 48 hrs; format: functional; how it was run: as §5
Rattus norvegicus [26] = test: Neurotoxicity in rat at 30 mg/kg, po after […] by rotarod test; format: toxicity, organism-based; settings: in vivo
Vibrio harveyi [27] = test: Mutagenicity in Vibrio harveyi BB7M assessed as number of colonies after 48 hrs (reference value: 13 to 14 no_unit); format: ADME, organism-based; settings: in vivo; how it was run: as §4
Rattus norvegicus [28] = test: Neurotoxicity in rat at 30 mg/kg, po after 4 hrs by rotarod test; format: toxicity, organism-based; settings: in vivo
Rattus norvegicus [29] = test: Anticonvulsant activity in rat assessed as protection against maximal electric shock-induced seizures at 30 mg/kg, po measured after 0.5 hrs; format: functional, organism-based; how it was run: as §6
Rattus norvegicus [30] = test: Anticonvulsant activity in rat assessed as protection against maximal electric shock-induced seizures at 30 mg/kg, po measured after 4 hrs; format: functional, organism-based; how it was run: as §6
Mus musculus [31] = test: Anticonvulsant activity in mouse assessed as protection against maximal electric shock-induced seizures at 3 mg/kg, ip measured after 0.5 hrs; format: functional, organism-based; how it was run: as §1
Rattus norvegicus [32] = test: Anticonvulsant activity in rat assessed as protection against maximal electric shock-induced seizures at 30 mg/kg, po measured after 1 hr; format: functional, organism-based; how it was run: as §6

Row | Compound | Activity (Mus musculus [1]) | Activity (Mus musculus [2]) | Activity (Mus musculus [3]) | Activity (Mus musculus [4]) | Activity (Mus musculus [5]) | Activity (Mus musculus [6]) | Activity (Mus musculus [7]) | Activity (Mus musculus [8]) | Activity (Mus musculus [9]) | Activity (Mus musculus [10]) | Activity (Mus musculus [11]) | Activity (Mus musculus [12]) | Activity (Mus musculus [13]) | Activity (Rattus norvegicus [14]) | Activity (Vibrio harveyi [15]) | Activity (Rattus norvegicus [19]) | Activity (Rattus norvegicus [21]) | Activity (Vibrio harveyi [22]) | Activity (Vibrio harveyi [23]) | Activity (Rattus norvegicus [24]) | also measured
1 | Cc1cccc(OCCCNC(C)CO)c1C (centres undefined) | Active | inactive | Non-toxic | inactive | Toxic | inactive | inactive | Non-toxic | inactive | inactive | Toxic | Non-toxic | inactive | – | – | – | – | – | – | – | –
2 | Cc1cccc(C)c1OCCOCCN[C@@H]1CCCC[C@H]1O (racemic) | Active | inactive | Non-toxic | inactive | Non-toxic | inactive | inactive | Non-toxic | inactive | inactive | Toxic | Non-toxic | inactive | Non-toxic | 22 | Non-toxic | Non-toxic | 29 | 25 | inactive | inhibition (INH) (Vibrio harveyi [16]): 33%; Activity (Rattus norvegicus [17]): inactive; inhibition (INH) (Vibrio harveyi [18]): 82%; inhibition (INH) (Vibrio harveyi [20]): 52%; inhibition (INH) (Vibrio harveyi [25]): 75%; Activity (Rattus norvegicus [26]): Non-toxic; Activity (Vibrio harveyi [27]): 26; Activity (Rattus norvegicus [28]): Non-toxic; Activity (Rattus norvegicus [29]): inactive; Activity (Rattus norvegicus [30]): inactive
3 | Cc1cccc(C)c1OCCOCCN1CCC(O)CC1 | – | – | Non-toxic | inactive | – | inactive | inactive | Non-toxic | inactive | inactive | Toxic | Non-toxic | inactive | – | 26 | – | – | 22 | 16 | – | inhibition (INH) (Vibrio harveyi [16]): 26%; inhibition (INH) (Vibrio harveyi [18]): 84%; inhibition (INH) (Vibrio harveyi [20]): 12%; inhibition (INH) (Vibrio harveyi [25]): 34%; Activity (Vibrio harveyi [27]): 18
4 | Cc1cc(C)c(OCCN[C@@H]2CCCC[C@H]2O)c(C)c1 (racemic) | – | – | Non-toxic | Active | Toxic | inactive | inactive | Non-toxic | inactive | inactive | Toxic | Non-toxic | inactive | Non-toxic | – | Non-toxic | Non-toxic | – | – | inactive | Activity (Mus musculus [31]): inactive; Activity (Rattus norvegicus [26]): Non-toxic; Activity (Rattus norvegicus [28]): Non-toxic; Activity (Rattus norvegicus [29]): inactive; Activity (Rattus norvegicus [32]): inactive
5 | CCC(CO)NCCCOc1cccc(C)c1C (centres undefined) | Active | inactive | Non-toxic | inactive | Toxic | inactive | inactive | Non-toxic | inactive | inactive | Toxic | Non-toxic | inactive | – | – | – | – | – | – | – | –
6 | Cc1cc(C)c(OCCN[C@H]2CC[C@H](O)CC2)c(C)c1 | Active | inactive | Non-toxic | inactive | – | inactive | – | Non-toxic | inactive | inactive | Toxic | Non-toxic | inactive | Non-toxic | – | Non-toxic | Non-toxic | – | – | inactive | Activity (Rattus norvegicus [17]): inactive; Activity (Rattus norvegicus [26]): Non-toxic; Activity (Rattus norvegicus [28]): Non-toxic; Activity (Rattus norvegicus [29]): inactive; Activity (Rattus norvegicus [32]): inactive
7 | Cc1cccc(OCCOCCN[C@H]2CC[C@H](O)CC2)c1C | – | – | – | – | – | – | – | – | – | – | – | – | – | – | 20 | – | – | 22 | 27 | – | Activity (Vibrio harveyi [27]): 25
8 | Cc1ccc(OCCN[C@H](C)CO)c(C)c1 | – | – | – | – | – | – | – | – | – | – | – | – | – | – | 23 | – | – | 22 | 17 | – | Activity (Vibrio harveyi [27]): 26
9 | Cc1cccc(OCCNC(C)(C)CO)c1C | Active | inactive | Non-toxic | inactive | – | inactive | inactive | Non-toxic | inactive | inactive | Toxic | Non-toxic | inactive | – | – | – | – | – | – | – | –
10 | CCC(CO)NCCOc1cccc(C)c1C (centres undefined) | Active | inactive | Non-toxic | inactive | Toxic | inactive | inactive | Non-toxic | inactive | inactive | – | Non-toxic | inactive | – | – | – | – | – | – | – | –
11 | Cc1cccc(OCCNC(C)CO)c1C (centres undefined) | Active | inactive | Non-toxic | inactive | – | inactive | inactive | Non-toxic | inactive | inactive | Toxic | Non-toxic | inactive | – | – | – | – | – | – | – | –
12 | Cc1cc(C)c(OCCNC(C)CO)c(C)c1 (centres undefined) | Active | inactive | Non-toxic | inactive | Toxic | inactive | inactive | Non-toxic | inactive | inactive | Toxic | Non-toxic | inactive | Non-toxic | – | Non-toxic | Non-toxic | – | – | inactive | Activity (Rattus norvegicus [26]): Non-toxic; Activity (Rattus norvegicus [28]): Non-toxic; Activity (Rattus norvegicus [32]): inactive; Activity (Rattus norvegicus [30]): inactive
